Reference: ChEMBL document CHEMBL4513216, “Probing the Open Global Health Chemical Diversity Library for Multistage-Active Starting Points for Next-Generation Antimalarials” (ACS Infect Dis, 2020)

Test: Toxicity liver stage against HepG2, at 10uM
Type: cell-based
Design: test concentration 10 uM, cell line HepG2-A16-CD81EGFP
Conditions: human, HepG2-A16-CD81EGFP cells; read-out: INHIBITION
Outline: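 Uninfected HepG2-A16-CD81EGFP cells, 3 × 10^3 per well, 1536-well, plated on prespotted compound at 10 μM final, parasite-free screening media added to match infected plates; puromycin 10 μM positive, DMSO 0.5% negative; run in parallel with 48 h PbLuc assay at 37 °C, 5% CO2; viability by CellTiter-Glo luminescence, normalized to controls.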

CN(C(=O)CN1CCCC1=O)C1CCCN(C2Cc3ccccc3C2)C1 (stereo unspecified)
cytotoxicity at 10 µM: 0.024%

Cc1ncsc1C(=O)N(C)Cc1ccccc1
cytotoxicity at 10 µM: -6.92%

CC(C)NC(=O)[C@H]1C[C@@H]2[C@@H](C1)OCCN2Cc1ccco1
cytotoxicity at 10 µM: 4.08%

Cc1ccc(C)c(C(C)NC(=O)N2CCC(n3cncn3)CC2)c1 (stereo unspecified)
cytotoxicity at 10 µM: -8.78%

CCC(=O)NCC(=O)N(C)C(c1ccc(Cl)cc1)c1cccnc1 (stereo unspecified)
cytotoxicity at 10 µM: 3.88%

CCC(C)C(=O)NCc1c(C)nn(C)c1N1CCCN(C)CC1 (stereo unspecified)
cytotoxicity at 10 µM: 4.24%

CCSc1ncc(CN2CCN(c3nc(C)ncc3C)CC2)cn1
cytotoxicity at 10 µM: 27.3%

Cc1ccc(NC2CCN(C(=O)CCCn3ccnc3C)CC2)nn1
cytotoxicity at 10 µM: -11.8%

CCN(C(=O)c1cccc2c1OCO2)c1ccc(Br)cn1
cytotoxicity at 10 µM: 3.44%

CN(C)C(=O)CC1CC2(CCN(Cc3cccs3)CC2)c2ccccc21 (stereo unspecified)
cytotoxicity at 10 µM: -3.87%

COc1ccccc1CN1C(=O)O[C@@H]2CN(c3nc(C)cc(C)n3)C[C@@H]21
cytotoxicity at 10 µM: 0.819%

CCN(Cc1ccc(O)c(C(=O)O)c1)CC1CCOCC1
cytotoxicity at 10 µM: -5.24%

Cn1cc(CNCCC(=O)NCc2ccccc2)c(-c2cccnc2)n1
cytotoxicity at 10 µM: -2.19%

NC(=O)CN(Cc1ccc(Br)cc1)C(=O)c1ccncc1
cytotoxicity at 10 µM: 4.16%

O=C(C1CCS(=O)(=O)CC1)N1CCC(Cc2ccc(F)cc2)CC1
cytotoxicity at 10 µM: -41.9%

Cc1cc(C(N)=O)c(N2C[C@@H](C)[C@@](C)(O)C2)nc1C
cytotoxicity at 10 µM: -9.14%

CCOC(=O)C1CN(C(=O)COC)Cc2ncn(CC)c21 (stereo unspecified)
cytotoxicity at 10 µM: 6.01%

NC1CCN(C(=O)c2cnc(Cc3c(Cl)cccc3Cl)nc2O)C1 (stereo unspecified)
cytotoxicity at 10 µM: -0.803%

CCc1nnc2n1CCN(C(=O)c1ccc(-c3ccco3)[nH]c1=O)C2
cytotoxicity at 10 µM: -11.5%

Cc1noc(C)c1CN1C[C@@H]2COC[C@H](C(=O)N3CCCO3)[C@@H]2C1
cytotoxicity at 10 µM: -66.6%

Cc1nccn1-c1ccc(CNC(=O)c2ccc([S+](C)[O-])cc2)cn1 (stereo unspecified)
cytotoxicity at 10 µM: -18.1%

O=C(c1ccccc1)N1C[C@H]2CC[C@@H](C1)N(C(=O)CN1CCOCC1)C2
cytotoxicity at 10 µM: 9.23%

CC(=O)N[C@@H]1CN(Cc2ccco2)C[C@H]1c1ccc(C)o1
cytotoxicity at 10 µM: -3.33%

COc1ccccc1C1=NOC(CC2(C(=O)NC(C)C)CCOCC2)C1 (stereo unspecified)
cytotoxicity at 10 µM: -20.4%

O=C(NCCN1CCCC1)c1ccc2c(-c3nccs3)noc2c1
cytotoxicity at 10 µM: -2.79%

O[C@H]1[C@H](NCCSc2ccccn2)c2ccccc2C12CCNCC2
cytotoxicity at 10 µM: -13.4%

Cc1nc2cc(-c3nccn3C)nn2c(N2CCC(O)CC2)c1C
cytotoxicity at 10 µM: -3.31%

CCc1ccc(-n2nnc(C(=O)O)c2-c2ccccn2)cc1
cytotoxicity at 10 µM: -1.92%

CC(C)c1nc2n(n1)CC(NCc1ncc(C(C)(C)C)o1)CC2 (stereo unspecified)
cytotoxicity at 10 µM: -17.8%

Cc1ccc(N2CCCC(c3[nH]ncc3-c3ccccc3)C2)nn1 (stereo unspecified)
cytotoxicity at 10 µM: 2.51%

CN(c1ncccc1CNS(=O)(=O)N1CCOCC1)C1CCCCC1
cytotoxicity at 10 µM: 6.39%

O=c1cc(CN2CC[C@@]3(O)CCCC[C@H]3C2)c2cccc3c2n1CCC3
cytotoxicity at 10 µM: -0.948%

CN(C)C(=O)c1cn[nH]c1C1CCCN1Cc1nccn1C (stereo unspecified)
cytotoxicity at 10 µM: -1.08%

Cn1cc(-c2nc(CNCCn3cccn3)cs2)cn1
cytotoxicity at 10 µM: -13%

O=C(CCc1ccc(F)c(F)c1)N1CCCCC1Cn1cccn1 (stereo unspecified)
cytotoxicity at 10 µM: -8.01%

COCc1n[nH]c2c1CN(Cc1cccs1)C2
cytotoxicity at 10 µM: 3.3%

CN(Cc1cnc(C(C)(C)C)nc1)Cc1nc2ccc(F)cc2[nH]1
cytotoxicity at 10 µM: -12.3%

Cc1ccc(C(=O)N(C)C)cc1NC(=O)COCC1CC1
cytotoxicity at 10 µM: 2.95%

Cc1cc(NC(=O)CN2CCn3c(nnc3-c3ccccc3)C2)no1
cytotoxicity at 10 µM: -2.38%

Cc1cc(N2CC(c3n[nH]c4nccnc34)C2)ncn1
cytotoxicity at 10 µM: -11.2%

CN(C)C(=O)N1CC2(CCOCC2)c2cc(NC(=O)CCO)ccc21
cytotoxicity at 10 µM: -6.13%

CCc1ccc(OCCn2cccn2)cc1
cytotoxicity at 10 µM: 8.95%

CN(Cc1ccccn1)C(=O)Nc1cc(C(F)(F)F)c[nH]c1=O
cytotoxicity at 10 µM: 8.36%

COc1ncc(CN(CCCN2CCOCC2)Cc2ccc(C)o2)cn1
cytotoxicity at 10 µM: -33%

CN(Cc1ccc(-n2cccn2)cc1)C(=O)CCC(F)(F)F
cytotoxicity at 10 µM: -3.67%

CCCn1cc(-c2cc(-c3c[nH]cn3)c(C#N)c(N)n2)c(C)n1
cytotoxicity at 10 µM: 10.3%

O=C(NCc1cc[nH]n1)NCC(c1ccco1)N1CCCC1 (stereo unspecified)
cytotoxicity at 10 µM: 13.6%

CNC(=O)CN1CCOCC12CCN(CCc1ccccc1)CC2
cytotoxicity at 10 µM: -76.8%

CS(=O)(=O)N1CCC(NC(=O)COc2ccc3ccccc3c2)CC1
cytotoxicity at 10 µM: -5.56%

CCN1C(=O)CC(c2cnn(C)c2)C12CCN(C(=O)c1ccc[nH]1)CC2 (stereo unspecified)
cytotoxicity at 10 µM: 8.82%

Cc1nn(C)c(C)c1CN(Cc1cccn1-c1cccnc1)C(C)C
cytotoxicity at 10 µM: -3.16%

Cn1cc(S(=O)(=O)N(CC(F)(F)F)C2CC2)cc1C(N)=O
cytotoxicity at 10 µM: -5.02%

CCc1nc(C2CCCN2CCc2cccs2)no1 (stereo unspecified)
cytotoxicity at 10 µM: -108%

O=C(O)COc1ccc(Cl)cc1CN1CCC2(CCOCC2)CC1
cytotoxicity at 10 µM: -6.55%

O=C(CN1CCCC1c1nc(Cc2ccc(F)cc2)no1)NC1CC1 (stereo unspecified)
cytotoxicity at 10 µM: 20.6%

CC(Cn1cccn1)NCc1csc(-c2ncccn2)n1 (stereo unspecified)
cytotoxicity at 10 µM: -14.7%

COC(=O)c1ccc(C(=O)NCc2ccco2)nc1
cytotoxicity at 10 µM: -3.73%

CC(C)n1cc(C(=O)NCC(CO)Cc2cccs2)cn1 (stereo unspecified)
cytotoxicity at 10 µM: 7.64%

CN(C)CC(C)(O)CNC(=O)Nc1sc2ccccc2c1Cl (stereo unspecified)
cytotoxicity at 10 µM: 11.5%

CCOCC1CCN(C(=O)C(c2ccc(F)cc2)N(C)C)CC1 (stereo unspecified)
cytotoxicity at 10 µM: 1.31%

COc1ccnc(NC(=O)CSCc2cccnc2)c1
cytotoxicity at 10 µM: -47.2%

O=C(c1c[nH]nn1)N1CCN(C(c2ccccc2)C(F)(F)F)CC1 (stereo unspecified)
cytotoxicity at 10 µM: 8.92%

COc1ccccc1CN1CC[C@]2(C[C@H](OC)CO2)C1
cytotoxicity at 10 µM: -11.1%

Cc1nn(C)c2nc(-c3ccccn3)nc(NCCCOC(C)C)c12
cytotoxicity at 10 µM: 1.5%

N#CC(NC(=O)CC1CCSCC1)c1cnn(-c2ccccc2)c1 (stereo unspecified)
cytotoxicity at 10 µM: 6.1%

CCCC(=O)N1CCC(Nc2nc(O)cc(-c3ccsc3)n2)CC1
cytotoxicity at 10 µM: 5.46%

CC(=O)N1CCC(C(=O)N2CCC(=Cc3cccc(F)c3)CC2)CC1
cytotoxicity at 10 µM: 3.5%

Cc1ccc2c(n1)N(C)CCN(Cc1cnn(C)c1)C2
cytotoxicity at 10 µM: 3.04%

Cc1ccc(CN2CC3(CCN(C(=O)c4cccnc4)C3)C2)o1
cytotoxicity at 10 µM: -79.6%

COC(=O)N1CC2=CC(C)(C)COc3ccc(OC)c(c32)C1
cytotoxicity at 10 µM: 5%

CC(C)(C)C(O)CN1CCN(C(=O)COCC2CC2)CC1 (stereo unspecified)
cytotoxicity at 10 µM: 5.54%

Cc1noc([C@@]23CCO[C@@H]2CCN(C(=O)CN(C)C)C3)n1
cytotoxicity at 10 µM: 10.1%

O=S(=O)(NCCNc1ccc(-n2cccn2)nn1)c1ccccc1
cytotoxicity at 10 µM: -8.55%

O=C(O)CCC(=O)Nc1nn(Cc2ccc(F)cc2)cc1Cl
cytotoxicity at 10 µM: 13.8%

CSc1ccc(CNC2CCN(CCc3ccncc3)CC2)cc1
cytotoxicity at 10 µM: -8.14%

CCc1nc(N)nc(NCc2cnn3cccnc23)c1C
cytotoxicity at 10 µM: 52.5%

Cc1n[nH]c(C2CN(C(=O)c3cc(C)sc3C)CCO2)n1 (stereo unspecified)
cytotoxicity at 10 µM: 3.35%

c1cnc(N2CCCC(c3csc(Nc4cnccn4)n3)C2)nc1 (stereo unspecified)
cytotoxicity at 10 µM: 8.33%

O=C(NC1CCN(c2cccc(OC(F)(F)F)c2)C1=O)C1CC1 (stereo unspecified)
cytotoxicity at 10 µM: 19.2%

COCCN1CCc2ncnc(NC3CC3)c2CC1
cytotoxicity at 10 µM: 5.62%

Cc1cc(C(=O)N[C@H]2CN(CCO)C[C@@H]2C2CC2)sc1C
cytotoxicity at 10 µM: 1.18%

c1cnnc(N2CCCC(NCc3cccc4c3OCCO4)C2)c1 (stereo unspecified)
cytotoxicity at 10 µM: -7.99%

Cc1noc(C)c1S(=O)(=O)NC(=O)COc1ccc2c(c1)CCC2
cytotoxicity at 10 µM: -3.07%

COCCOCC(=O)Nc1cccc(CN(C)C(C)=O)c1
cytotoxicity at 10 µM: -126%

CC(Cn1ccnc1)NC(=O)NCCc1ccc2c(c1)OCCO2 (stereo unspecified)
cytotoxicity at 10 µM: -1.35%

CC(=O)N1N=C(c2cccs2)OC1C(=O)Nc1ccccc1 (stereo unspecified)
cytotoxicity at 10 µM: -5.58%

Cn1nc(CNC(=O)CC#N)c2c1CN(CC1CC1)CC2
cytotoxicity at 10 µM: 7.4%

CCC(=O)N1CCC2(CC1)CN(CCO)Cc1ccccc12
cytotoxicity at 10 µM: 5.23%

COc1ccc(S(=O)(=O)NCC(O)c2sccc2C)cc1Cl (stereo unspecified)
cytotoxicity at 10 µM: 1.17%

CNC(=O)c1ccc(CNC(=O)c2ccc(Cl)cc2F)cc1
cytotoxicity at 10 µM: 5.66%

COc1c(Br)c(C(=O)NC2CCCC2)nn1C
cytotoxicity at 10 µM: 6.44%

CCn1c(CN2CCCC(Cn3cncn3)C2)nc2c(F)cccc21 (stereo unspecified)
cytotoxicity at 10 µM: 6.49%

CCOCC1CN(Cc2ccsc2)Cc2cnn(C)c21 (stereo unspecified)
cytotoxicity at 10 µM: 7.72%

COc1ccc(-c2cc3cccn(CC(=O)N4CCOCC4)c-3n2)cc1
cytotoxicity at 10 µM: -7.26%

CCn1ncc2c1C(COC)CN(Cc1ccco1)C2 (stereo unspecified)
cytotoxicity at 10 µM: 7.1%

CC(C)c1cc(C(=O)N2CCN(c3cccc(C(=O)O)c3)CC2)n(C)n1
cytotoxicity at 10 µM: -2.95%

CCc1n[nH]c(C2CN(C(=O)CCc3cccs3)CCO2)n1 (stereo unspecified)
cytotoxicity at 10 µM: 5.73%

COc1ccc2c(ccn2CCC(=O)NCc2ccc(C(=O)O)cc2)c1
cytotoxicity at 10 µM: 2.25%

Cc1ccc(NC2CCN(C(=O)c3nccc4ccccc34)CC2)nn1
cytotoxicity at 10 µM: -13.5%

CC(=O)N1CC(=O)N(c2ccsc2)CC12CCN(Cc1ccccn1)C2 (stereo unspecified)
cytotoxicity at 10 µM: 13%

O=C(NCC1(CO)CC1)c1nnn(-c2ccc(F)cc2)c1C1CC1
cytotoxicity at 10 µM: -1.06%

CCn1cc(C(=O)N2CCCC(c3[nH]ncc3S(C)(=O)=O)C2)cn1 (stereo unspecified)
cytotoxicity at 10 µM: 8.42%

CN1C(=O)c2ccc(NC(=O)CSc3ccc4c(c3)CCC4)cc2C1=O
cytotoxicity at 10 µM: 0.0636%

CCOc1ccc(Cl)c(C(=O)NC(C(N)=O)c2ccccc2)n1 (stereo unspecified)
cytotoxicity at 10 µM: -0.425%

Cc1cnccc1-c1cc(NCCO)nc2[nH]ccc12
cytotoxicity at 10 µM: 13.8%

CCOc1ccc(N(C)Cc2nc(C)c(C)o2)cc1
cytotoxicity at 10 µM: 19.9%

Cc1ccc(-c2nc(CNC3CCc4ncnn4C3)co2)c(C)c1 (stereo unspecified)
cytotoxicity at 10 µM: -9.5%

COc1ccc(NC(=O)c2ccco2)c(N2CCN(C(C)=O)CC2)n1
cytotoxicity at 10 µM: -10.2%

Cc1nnc(SC2CCc3ccccc3NC2=O)o1 (stereo unspecified)
cytotoxicity at 10 µM: 1.35%

CCN1C(=O)CCCC12CCCN(C(=O)c1ccsc1)C2 (stereo unspecified)
cytotoxicity at 10 µM: -153%

c1cc(CNCC2CNc3ccnn3C2)cc(N2CCCCC2)n1 (stereo unspecified)
cytotoxicity at 10 µM: 6.91%
